Shown are actives, neighbours in structure and some others; about 1.5% of the full set was active somewhere.
Apaf1 inhib = inhibitors of human Apaf-1 apoptosome, primary screen, biochemical, DEVD-Rh110 fluorescence, uHTS; reconstituted apoptosome caspase-3 activity; inhibition, % at 20 µM; 330,000 tested, 0.71% active; active = inhibition of at least 40% at 20 µM;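 note: plate controls were DMSO wells for no effect and DEVD-CHO caspase inhibitor wells for full effect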
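Material: cell-free apoptosome with Apaf-1, procaspase-3 and caspase-9; Buffer or medium: Hepes pH 7.5 with detergent and BSA; Reagent: cytochrome c trigger plus (Z-DEVD)2-Rh110 caspase-3 substrate; Times: compound with Apaf-1, dATP, procaspase-3 30 min, then 50 min reaction, room temperature; Technique: Rh110 fluorescence intensity.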
PREPL inh = PREPL enzyme inhibitors, primary screen, biochemical, fluorescence polarization; Prolyl endopeptidase-like (Homo sapiens), Q4J6C6; recombinant PREPL, fluorescence polarization activity-based probe; inhibition, % at 5.96 µM; 320,000 tested, 0.68% active; AID 2751, 2010; in the data active = inhibition above about 43%;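 note: 0% = enzyme with DMSO and 100% = wells lacking enzyme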
UBC13 polyUb = UBC13 polyubiquitin chain formation inhibitors, primary screen, biochemical, TR-FRET, uHTS; inhibition, % at 20 µM; 330,000 tested, 0.47% active; in the data active = inhibition above about 45%, passing the limit was not always enough
Target sequence (P61088 whole entry, looked up): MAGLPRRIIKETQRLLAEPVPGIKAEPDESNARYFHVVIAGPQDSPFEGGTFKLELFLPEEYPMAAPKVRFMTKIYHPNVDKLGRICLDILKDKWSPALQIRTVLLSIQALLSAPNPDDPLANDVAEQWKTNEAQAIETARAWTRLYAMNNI
UCH37 inh = inhibitors of human UCH37 deubiquitinase, primary screen, biochemical, Ub-AMC cleavage, fluorescence. Ubiquitin carboxyl-terminal hydrolase isozyme L5 (Homo sapiens), Q9Y5K5. purified proteasome/UCH37. inhibition, % (concentration not given with the values). 330,000 tested, 0.33% active;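 active = mean inhibition over replicate wells above about 20%, limit read from the data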;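 note: 0% = compound-free wells with enzyme and 100% = wells lacking proteasome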
Target sequence (Q9Y5K5 whole entry, looked up): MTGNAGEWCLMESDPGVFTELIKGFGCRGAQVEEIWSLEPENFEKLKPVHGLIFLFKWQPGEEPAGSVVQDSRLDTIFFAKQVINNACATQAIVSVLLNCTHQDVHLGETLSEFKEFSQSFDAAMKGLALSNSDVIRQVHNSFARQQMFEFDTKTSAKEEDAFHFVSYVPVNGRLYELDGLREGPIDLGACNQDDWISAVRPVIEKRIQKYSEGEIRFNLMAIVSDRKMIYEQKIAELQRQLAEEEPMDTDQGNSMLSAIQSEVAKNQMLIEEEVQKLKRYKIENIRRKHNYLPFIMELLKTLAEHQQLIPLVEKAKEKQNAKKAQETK
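System: Proteasome-associated human UCH37 deubiquitinase; Input: 0.15 nM proteasome in added enzyme buffer; Also added: Ub-AMC substrate from 1 µM stock; Incubation: 30 min compound-proteasome preincubation then 25 min substrate reaction, room temperature; Detection: fluorescence, ex 355 nm, em 460 nm; Read-out: % inhibition of Ub-AMC cleavage fluorescence; Benchmarks: no-proteasome and no-compound wells.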
UCH37 reconfirm = retest of human UCH37 deubiquitinase inhibitors, confirmation, biochemical, Ub-AMC cleavage rate, fluorescence. AID 624100, 2012. shares compounds with UCH37 inh. Proteasome-bound UCH37. 480 tested, 27% active. inhibition, % at 20 µM;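 active = average inhibition over replicates above about 50%, so the earlier screening hit is confirmed, limit read from the data; inactive = the rest, counted as false positives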;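 note: based on cleavage rate fitted by regression over a 30 min kinetic read; 0% = proteasome plus Ub-AMC and 100% = Ub-AMC without proteasome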
The depositor's hits bear a star; / = not tested or not shown; ! = not active in a repeat.

SMILES	Apaf1 inhib	PREPL inh	UBC13 polyUb	UCH37 inh	UCH37 reconfirm
C=C(c1ccccc1)c1ccccc1N	-7.8	-3.1	4.4	39.7*	-2.0
NS(=O)(=O)c1ccc(Nc2ccc([N+](=O)[O-])c3nonc23)cc1	11.7	9.0	-459.6	26.1*	5.3
CCC(CO)Oc1cc(NCc2cccc(OC)c2)c2ncn(C(C)C)c2c1 (stereo not drawn)	35.7	23.9	4.2	5.7	/
CCOc1ccc(C(=O)NCCC2=CCCCC2)cc1OCC	3.7	13.4	5.1	31.9*	35.3
COc1ccccc1C=NNC(=O)CSc1ccc2ccccc2n1	/	/	/	1.4	/
Cc1ccc(S(=O)(=O)N2CCN(C(=O)COC(=O)c3cc([N+](=O)[O-])ccc3NCCO)CC2)c(C)c1	12.5	19.1	1.6	/	/
CC(=O)N(N=C1Sc2ccccc2C1=O)c1cccc(C)c1	/	/	/	80.9*	72.0*
CCc1nc2ccccc2c(=O)n1NC(=O)c1c(O)c2ccccc2[nH]c1=O	-2.0	3.7	2.0	/	/
Cc1ccccc1OCC(=O)NCc1ccccc1	-9.5	-8.7	-7.0	41.1*	15.4
Cc1ccc(C)c(-n2nnnc2Sc2nc([N+](=O)[O-])nn2C)c1	-4.2	16.2	6.1	1.7	/
CCN(CC)c1ccc(NC(=O)CSc2nc3nc(C)cc(C)c3c(=O)[nH]2)cc1	9.6	3.3	-30.4	4.4	/
Cc1nc(N)sc1C(=O)NN=Cc1ccccc1[N+](=O)[O-]	/	/	/	2.8	/
Cn1c(Cc2nc3ccccc3n2C)nc2ccccc21	-3.6	0.8	0.7	41.9*	15.3
CC(C)c1ccc(NC(=O)C2CC(=O)N=C(N)S2)cc1 (stereo not drawn)	-10.1	-0.1	1.7	25.8*	55.3*
Cc1cc(NC(=O)c2cccc(Cl)c2)n[nH]1	-4.9	-1.9	-0.4	35.1*	11.4
COc1ccc(Cc2nnc(NN=Cc3ccc(O)cc3O)[nH]c2=O)cc1OC	/	/	/	11.4	/
Cc1c(NC(=O)C(C)OC(=O)c2ccc([N+](=O)[O-])s2)c(=O)n(-c2ccccc2)n1C (stereo not drawn)	24.2	23.9	-22.0	77.1*	27.0
COc1ccc(C=Nn2cnnc2SCCO)cc1OC	/	/	/	-4.9	/
CC(C)(C)c1cc(C=NNC(=O)C[n+]2ccccc2)cc(C(C)(C)C)c1O	/	/	/	4.6	/
CCN1C(=O)C2(C(C(=O)c3ccc(C)o3)=C(O)C(=O)N2CCCN2CCOCC2)c2ccccc21 (stereo not drawn)	-8.6	2.8	-14.9	46.4*	20.0
NS(=O)(=O)c1ccc(N=Nc2ccc(=O)[nH]c2O)cc1	/	8.2	/	31.9*	14.6
COc1ccc(NS(=O)(=O)c2cccc(C(=O)NCC(c3ccccc3)N(C)C)c2)cc1 (stereo not drawn)	21.6	1.2	10.7	1.3	/
N=C1/C(=C/c2ccc(-c3cccc(C(=O)O)c3)o2)C(=O)N=C2SC=C(c3ccccc3)N12	35.9	24.2	-41.7	25.8*	66.4*
NC1=C(Cl)C(=O)c2ccc(S(N)(=O)=O)cc2C1=O	/	/	/	89.1*	92.2*
CCOC(=O)c1c(N2C(=O)C3CC(C)=C(C)CC3C2=O)sc(C)c1C (stereo not drawn)	6.8	19.6	-4.8	43.1*	63.9*
SMILES	Apaf1 inhib	PREPL inh	UBC13 polyUb	UCH37 inh	UCH37 reconfirm
CC(=O)OCCNc1cc(N2CCN(C)CC2)c2noc3c2c1C(=O)c1ccccc1-3	/	/	/	4.5	/
COC(=O)C1=C(C)N=c2sc(=C3C(=O)Nc4ccccc43)c(=O)n2C1c1ccccc1 (stereo not drawn)	/	/	/	10.1	/
CCCCn1c(N=Cc2ccc(N(C)C)cc2)nc2ccccc21	/	/	/	3.7	/
Oc1ccc2ccccc2c1C=Nc1nc2c(s1)CCCC2	/	/	/	42.2*	24.9
CC1=C(SCc2ccccc2)C(=O)c2ccccc2C1=O	/	/	/	32.1*	47.9
COc1ccccc1NC(=O)COc1ccccc1C(=O)c1cnn(-c2ccccc2)c1	3.1	-17.0	14.4	37.0*	-6.1
Nc1nnc(-c2ccco2)s1	-8.4	4.0	-2.5	0.6	/
CCOC(=O)c1cc(-c2cccnc2)nn1-c1ccccn1	13.4	8.0	-4.9	-2.8	/
C=CCN1C=CC(=CC=C(C#N)C#N)C=C1	-8.1	-2.0	-305.6	28.8*	20.0
CC1=Nc2ccccc2/C1=C/c1sc(=S)n(-c2cccc(C(=O)O)c2)c1O	/	/	/	26.5*	56.7*
O=C(NN=C1CC(=NNC(=O)c2ccncc2)c2ccccc21)c1ccncc1	/	/	/	45.7*	76.5*
O=C(C[n+]1cccc(C(=O)NN=Cc2ccc(Br)cc2)c1)c1ccccc1	/	/	/	8.4	/
Oc1cccc(C=NNc2cc(N3CCOCC3)nc(N3CCOCC3)n2)c1	/	/	/	8.3	/
Nc1nonc1-n1nnc(C(=O)NN=Cc2ccccc2Cl)c1CN1CCOCC1	/	/	/	1.6	/
CN1CCN(C2Cc3cc(F)ccc3Sc3ccc(Cl)cc32)CC1 (stereo not drawn)	-77.7	-0.9	12.9	3.2	/
Cc1c(N=C2C=CC(=O)c3ccccc32)c(=O)n(-c2ccccc2)n1C	/	/	/	60.8*	47.0
CCc1ccc(S(=O)(=O)NN=Cc2cn(CC(N)=O)c3ccccc23)cc1	/	/	/	3.6	/
CCOC(=O)C1=CC[C@@H](c2ccccc2Cl)N(S(=O)(=O)c2ccc(C)cc2)[C@H]1C(=O)OCC	5.8	1.3	7.8	38.0*	-8.6
O=C(NC1CC1)C1=C[C@H](c2ccc(Br)cc2)C[C@H](OCc2ccc(CO)cc2)O1	14.3	15.3	5.5	0.4	/
COc1cccc(-c2cc(C(F)(F)F)n3nc(N)nc3n2)c1	-44.3	-4.8	1.8	-54.8	/
O=C1C(Cl)=C(Nc2ccc3cn[nH]c3c2)C(=O)c2ccccc21	/	35.5	/	46.1*	13.0
CS(=O)(=O)NCCC1=CCCCC1	2.3	-3.9	-3.7	43.8*	79.6*
CCc1ccc(NC(=O)C2CC(=O)N=C(N)S2)cc1 (stereo not drawn)	-3.6	-1.1	7.7	3.9	/
Cn1c(CO)cnc1SCC(=O)c1ccc(F)cc1	-4.0	8.8	-1.2	1.7	/
CC1CCCC(C)N1C(=O)COC(=O)c1ccc(S(=O)(=O)N(C)c2ccccc2)cc1 (stereo not drawn)	32.1	20.7	-4.6	-0.4	/
SMILES	Apaf1 inhib	PREPL inh	UBC13 polyUb	UCH37 inh	UCH37 reconfirm
Cc1ccc(C(=O)NN=Cc2ccc(OC(=O)c3ccccc3Cl)cc2)cn1	/	/	/	2.3	/
CC(=O)n1cc(C=NNC(=O)c2ccccc2Cl)c2ccccc21	/	/	/	4.9	/
COc1ccc(N(N=C2Sc3ccccc3C2=O)C(C)=O)cc1	/	/	/	77.7*	29.4
CSc1nnc(NC(=O)c2cc(=O)c3cc(C)cc(C)c3o2)s1	8.7	7.0	-7.7	34.2*	9.4
C[C@@H]1NC(=O)[C@H](CCC(N)=O)NC(=O)c2cc([N+](=O)[O-])cc(I)c2NCC[C@@H](C(N)=O)NC1=O	-2.5	-4.9	-0.9	50.4*	-0.9
CC(C)(C)c1nn2cnnc2n(N=Cc2ccccc2)c1=O	/	/	/	7.6	/
Cc1ccc(-c2[nH]nc3c2C(c2ccsc2)C(C#N)=C(N)O3)cc1 (stereo not drawn)	14.1	-4.6	5.8	3.8	/

High-throughput results (PubChem)
